# High-throughput results: PubChem BioAssay, several laboratories
# A selection: hits, their analogues and other compounds. The true share with any hit is near 1.5%.
# NSD2 HMT inh = NSD2 (human) methyltransferase inhibition | O96028 | NSD2 peptide methylation, AlphaScreen, 120 min | inhibition, % at 12.5 µM | 0.54% of 310,000 active | AID 743445
# Target sequence (O96028 whole entry, looked up): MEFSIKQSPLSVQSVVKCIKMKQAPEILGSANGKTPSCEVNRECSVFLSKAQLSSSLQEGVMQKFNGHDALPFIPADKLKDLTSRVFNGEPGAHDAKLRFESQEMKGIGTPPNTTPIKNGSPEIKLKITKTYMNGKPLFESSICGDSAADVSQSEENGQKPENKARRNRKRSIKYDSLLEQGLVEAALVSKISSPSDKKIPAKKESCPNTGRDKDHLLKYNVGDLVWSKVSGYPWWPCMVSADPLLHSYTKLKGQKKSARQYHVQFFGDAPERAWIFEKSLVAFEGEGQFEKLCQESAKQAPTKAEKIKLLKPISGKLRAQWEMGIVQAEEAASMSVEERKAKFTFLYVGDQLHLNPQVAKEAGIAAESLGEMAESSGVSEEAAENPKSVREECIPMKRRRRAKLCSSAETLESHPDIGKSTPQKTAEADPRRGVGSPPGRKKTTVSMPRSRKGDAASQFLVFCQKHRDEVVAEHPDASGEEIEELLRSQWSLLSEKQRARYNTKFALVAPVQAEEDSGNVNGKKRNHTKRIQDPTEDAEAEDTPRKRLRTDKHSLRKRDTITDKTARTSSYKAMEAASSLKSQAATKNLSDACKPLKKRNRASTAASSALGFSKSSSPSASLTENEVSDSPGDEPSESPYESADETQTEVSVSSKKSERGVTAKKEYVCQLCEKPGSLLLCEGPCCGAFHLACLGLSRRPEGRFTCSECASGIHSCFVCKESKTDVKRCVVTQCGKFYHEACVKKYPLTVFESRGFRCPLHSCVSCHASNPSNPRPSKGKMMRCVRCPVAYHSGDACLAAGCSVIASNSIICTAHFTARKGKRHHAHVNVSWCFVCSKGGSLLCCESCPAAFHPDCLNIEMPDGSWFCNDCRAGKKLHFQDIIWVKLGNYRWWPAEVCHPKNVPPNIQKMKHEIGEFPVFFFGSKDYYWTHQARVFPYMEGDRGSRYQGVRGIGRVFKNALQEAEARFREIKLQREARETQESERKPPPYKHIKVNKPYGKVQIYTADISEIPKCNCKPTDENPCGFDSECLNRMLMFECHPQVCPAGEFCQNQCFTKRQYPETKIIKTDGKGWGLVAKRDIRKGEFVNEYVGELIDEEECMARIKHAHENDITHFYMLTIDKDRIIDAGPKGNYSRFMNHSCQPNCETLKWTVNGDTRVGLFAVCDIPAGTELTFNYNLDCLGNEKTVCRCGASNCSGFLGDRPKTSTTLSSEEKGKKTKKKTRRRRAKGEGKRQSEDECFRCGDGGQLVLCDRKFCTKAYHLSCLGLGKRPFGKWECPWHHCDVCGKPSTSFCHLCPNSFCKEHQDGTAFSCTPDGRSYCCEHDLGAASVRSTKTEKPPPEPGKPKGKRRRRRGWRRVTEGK
# CASP6 VEID inh = blocks human caspase-6 cleavage activity; P55212; purified caspase-6, Z-VEID-R110 cleavage fluorescence; inhibition, % at 12.5 µM; 0.53% of 350,000 active; AID 686996;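 active means mean inhibition across replicates at least about 35%, with every replicate also reaching that limit, limit read from the data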;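 further: 0% = median of neutral control wells and 100% = no fluorescence left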
# HCV NS3 hel inh = inhibitors of Hepatitis C virus NS3 helicase; NS3 helicase DNA unwinding, Cy5 molecular beacon fluorescence; inhibition, % at 10.9 µM; 0.56% of 290,000 active;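 active means inhibition above the mean of all tested compounds plus 3 SD, set per campaign, cut at about 35% in these data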;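 further: 0% = DMSO wells and 100% = thioflavine S control wells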
#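 Assay system: hepatitis C virus NS3 helicase domain fragment enzyme. Also added: annealed dual-labelled DNA beacon duplex, ATP-started. Timing: 1 h reaction at 25 °C, ATP-initiated. Technique: Cy5 fluorescence at 0 and 60 min, beacon hairpin quenching. Evaluation: % inhibition of unwinding. Replication: one well per compound.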
# DNMT1 inh = blocks human DNA methyltransferase DNMT1 | DNMT1 molecular beacon, Hinp1I cleavage, fluorescence | inhibition (reported as % activation of signal), % at 10 µM | 0.83% of 360,000 active
# Alpha artifact = interferes with AlphaScreen signal, flagging NSD2 false positives; shares compounds with NSD2 HMT inh; AlphaScreen artifact counterscreen, preloaded methylated H4 peptide; AC35, µM (titrated, usually from 10 µM), inactives show at the highest dose activity change, negative = signal loss; 9.4% of 1,500 active; AID 1053174; call rule not given here
# * = called active by the depositor; . = no result shown. Unless noted, no stated cut-off is given here; in the data, active means inhibition above about 50%; inactive means the rest.
SMILES,NSD2 HMT inh,CASP6 VEID inh,HCV NS3 hel inh,DNMT1 inh,Alpha artifact
O=C(CNc1ccc(F)cc1)N/N=C/c1c(O)ccc2ccccc12,69.9*,2.6,14.0,-11.8,0.5%
COc1ccc(/C=N/Nc2nnc(C)n2N)cc1OC,110.8*,22.1,4.9,-1.8,-2.7%
CN1CCN(C(=O)C[C@H]2CC[C@@H]3[C@@H](COc4ccc(NC(=O)C5CCCC5)cc4C(=O)N3C)O2)CC1,.,-0.2,.,.,.
CCn1c2ccccc2c2cc(NC(=O)CSc3nnc(-c4ccc(OC)c(OC)c4)n3N)ccc21,-0.9,.,-14.9,-20.5,.
Cc1ccccc1N1CC(C(=O)Nc2ccc(S(=O)(=O)N3CCOCC3)cc2)CC1=O (stereo not drawn),85.0*,0.2,-4.0,0.3,-1.6%
CCCCCNc1nc(NCCCO)c(C#N)c2c1CN(C)CC2,51.3*,.,0.9,-12.5,-5.3%
c1ccc(CN2CCN(c3nc(-c4ccccc4)nc(-n4ccnc4)n3)CC2)cc1,62.7*,.,-24.9,-7.0,-4.0%
Cc1csc(NC(=O)c2cc(C)nc3ccccc23)n1,4.0,5.0,2.7,-3.9,.
Cc1[nH]c2ccccc2c1N=Nc1cccc(C(=O)O)c1,2.2,0.8,16.8,-1.9,.
Oc1[nH]c2ccccc2c1N=Nc1ccccc1,2.4,-4.1,-17.2,-1.7,.
COc1cc(/C=C2\C(=N)N3N=C(S(C)(=O)=O)SC3=NC2=O)ccc1OC(=O)c1cccs1,62.3*,43.3*,-23.2,11.8,-6.6%
CCN(CC)CCNC(=O)c1ccc(NC(=O)c2cc(-c3ccco3)nc3ccccc23)cc1,11.5,-24.5,-41.2,19.9,.
CCCc1nc2oc3ccccc3c(=O)c2c(=O)n1-c1ccc(C)cc1,-1.2,-0.8,11.7,8.6,.
Cc1cc2ccccn2c1C(=O)c1ccc([N+](=O)[O-])o1,61.2*,2.7,4.9,-5.0,-10.9%
C=CCOc1ccc(NC(=O)C2CC(=O)N(C(C)C)C2)cc1 (stereo not drawn),56.0*,.,-6.1,1.6,3.4%
CCN(Cc1ccccc1)Cc1c(C)[nH]c2c(C)c(C)ccc2c1=O,56.2*,.,-4.8,8.4,-6.2%
CCOC(=S)SCC(=O)Nc1nc(C)c(C)s1,51.4*,0.1,-8.2,11.4,-2.2%
Cc1cc2nn(-c3cccc4ccccc34)nc2cc1NC(=O)c1cccs1,126.5*,-2.0,-13.9,-10.4,-3.4%
NC1=CC(=O)C(=O)c2ccccc21,100.3*,40.9*,.,37.1,-0.7%
O=C(CSc1nc2nn(-c3ccccc3)c(=O)c-2c2n1CCCCC2)c1ccc(O)c(O)c1,93.7*,.,.,1.8,7.91µM*
COc1ccc(S(=O)(=O)Nc2ccc3c(c2)CC(=O)N([C@@H](C)CO)C[C@@H](C)[C@H](CN(C)Cc2ccc(C(=O)O)cc2)O3)cc1,.,-1.8,.,.,.
CCCCOC(=O)C1[C@H]2C(=O)N(Cc3cccs3)C[C@]23C=C[C@H]1O3 (stereo partly drawn),-1.6,.,5.7,-7.2,.
Cc1nnc(Sc2cc(NCCO)c([N+](=O)[O-])c3nonc23)s1,60.2*,8.9,-3.6,-6.9,-3.2%
CCOc1ccc(C2C3=C(CCCC3=O)Nc3ccc4ncccc4c32)cc1 (stereo not drawn),-5.7,3.0,-5.5,-2.9,.
O=C(CCCCCN1C(=O)C2C3C=CC(C3)C2C1=O)Nc1ccc2ncccc2c1 (stereo not drawn),95.0*,.,.,.,-1.0%
SMILES,NSD2 HMT inh,CASP6 VEID inh,HCV NS3 hel inh,DNMT1 inh,Alpha artifact
COc1cccc(C(=O)NC2C(=O)N3C(C(=O)O)=C(COC(C)=O)CSC23)c1 (stereo not drawn),19.3,9.1,.,9.2,.
C[C@H]1CN([C@@H](C)CO)C(=O)c2cccc(NS(C)(=O)=O)c2O[C@H]1CN(C)S(=O)(=O)c1cccs1,.,2.5,.,.,.
COc1ccccc1CN(Cc1cc2cc3c(cc2[nH]c1=O)OCCO3)Cc1nnnn1Cc1ccco1,60.5*,.,21.2,-0.9,-6.2%
NC1=C(Br)C(=O)c2ccccc2C1=O,57.4*,74.7*,5.6,-16.1,-3.7%
COc1cc(N)c2ncccc2c1Br,151.9*,92.9*,.,41.5,-2.5%
CCS(=O)(=O)N1CC2(C1)[C@H](c1ccccc1)[C@@H](CO)N2C(=O)C1CC1,.,-2.0,.,.,.
O=C(Nc1cc(S(=O)(=O)Nc2ccccc2F)ccc1Cl)c1ccc(F)cc1F,88.9*,1.2,.,4.2,-4.6%
CN(C)c1cc(N/N=C\c2ccccc2)nc(N(C)C)n1,102.8*,0.9,5.3,4.9,0.4%
C[C@H](CO)N1C[C@H](C)[C@@H](CN(C)Cc2cncnc2)Oc2cc(/C=C/c3ccccc3)ccc2S1(=O)=O,.,-1.6,.,.,.
COc1ccc2c3c(n(C)c2c1)[C@H](CO)N(C(=O)Nc1ccc(F)cc1)CC31CN(Cc2cccnc2)C1,.,0.2,.,.,.
CCCNC(=O)N1CC2(CCN(Cc3ccccn3)CC2)c2c(n(C)c3cc(OC)ccc23)[C@@H]1CO,.,-1.9,.,.,.
O=C(Cc1ccccc1)N[C@H]1C=C[C@@H](CC(=O)N2CCOCC2)O[C@@H]1CO,.,13.1,.,.,.
Cc1ccc(NC(=O)Cn2nnc(C(=O)NCc3ccccc3)c2N)cc1C,55.6*,1.7,-1.2,15.7,-2.4%
CN1C[C@@H]2[C@H](c3ccccc31)[C@H](CO)N2C(=O)Nc1cccc(F)c1,.,-1.3,.,.,.
Cc1cccc(-n2c3nc(=O)[nH]c(=O)c-3cc3cc([N+](=O)[O-])ccc32)c1,58.1*,8.6,16.5,16.6,-5.9%
C[C@H]1CCCCO[C@H](CN(C)S(=O)(=O)c2cccs2)[C@@H](C)CN([C@@H](C)CO)C(=O)c2cc(NC(=O)Nc3ccccc3)ccc2O1,.,0.4,.,.,.
CCc1ccc(N2CN=c3s/c(=C\c4ccccc4)c(=O)n3C2)cc1,61.1*,-2.9,-7.3,0.1,2.5%
O=C(Nc1nc2ccccc2s1)c1cc(-c2ccco2)nc2ccccc12,3.5,1.3,33.4,8.3,.
COc1cc(OC)nc(NC2OC(=O)c3ccccc32)n1 (stereo not drawn),104.1*,.,-2.4,4.9,3.8%
COc1ccc(/C=N/Nc2cc(C)nc(N3CCOCC3)n2)cc1OC,0.6,-0.2,-6.6,4.7,.
COC(=O)c1ccc(-n2nnnc2SCC(=O)NCc2cccc(C(=O)O)c2)cc1,106.8*,.,1.2,2.3,2.6%
N#Cc1c(SCC(=O)OCc2ccccc2)nsc1SCC(=O)OCc1ccccc1,126.0*,-4.6,-6.1,3.5,-4.4%
CCOc1ccc2nc3cc(N=Nc4ccc(N)nc4N)ccc3c(N)c2c1,59.0*,.,.,-134.7,-11.8%
C[C@@H]1CN([C@@H](C)CO)C(=O)c2cc(-c3cccnc3)cnc2O[C@@H]1CN(C)C(=O)C1CCOCC1,.,2.5,.,.,.
COc1ccc(/C=N/NC(=O)CCN2CCN(c3ccccc3)CC2)c(OC)c1OC,-0.8,.,-3.9,-0.9,.
COc1ccc(-n2c(C)ccc2-c2ccccc2)cn1,58.5*,-1.0,-7.2,1.3,-2.0%
COc1ccccc1/C=N/Nc1cc(N(C)C)nc(N(C)C)n1,100.3*,0.3,-8.9,11.7,-3.4%
CC(C)NC(=O)N1CC2(C1)[C@H](c1ccccc1)[C@@H](CO)N2CCC(F)(F)F,.,-0.9,.,.,.
CCCCn1c(N)c(N(CCC(C)C)C(=O)COC(=O)c2ccc([N+](=O)[O-])s2)c(=O)[nH]c1=O,52.9*,95.3*,.,34.2,-5.0%
